Test results reported in ChEMBL document CHEMBL1123285, “Substituted 1-benzylimidazole-2-thiols as potent and orally active inhibitors of dopamine beta-hydroxylase” (J Med Chem, 1986).
Blank lines part the entries; values can stand above or below the compound they belong to.

Tests used:
Rattus norvegicus [1] = test: In vivo evaluation ot the compound in spontaneously hypertensive rats for the mean arterial blood pressure; type: functional
Method in brief: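 Conscious SHR anesthetized with Brevital Na (10 mg/kg, iv) and femoral artery cannulated to a pressure transducer. After 1-h recovery, baseline MAP taken every 15 min for 1 h. Dosed 50 mg/kg ip unless noted, then MAP recorded every 15–30 min for 4 h. Value at 150 min postdose, mean ± SEM.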

[2] = biological target: T1, Dopamine beta-hydroxylase (Bos taurus, UniProt P15101); test: Binding affinity towards Dopamine beta hydroxylase using tyramine substrate at pH 4.5 in the absence of fumarate
T1 sequence (P15101 whole entry): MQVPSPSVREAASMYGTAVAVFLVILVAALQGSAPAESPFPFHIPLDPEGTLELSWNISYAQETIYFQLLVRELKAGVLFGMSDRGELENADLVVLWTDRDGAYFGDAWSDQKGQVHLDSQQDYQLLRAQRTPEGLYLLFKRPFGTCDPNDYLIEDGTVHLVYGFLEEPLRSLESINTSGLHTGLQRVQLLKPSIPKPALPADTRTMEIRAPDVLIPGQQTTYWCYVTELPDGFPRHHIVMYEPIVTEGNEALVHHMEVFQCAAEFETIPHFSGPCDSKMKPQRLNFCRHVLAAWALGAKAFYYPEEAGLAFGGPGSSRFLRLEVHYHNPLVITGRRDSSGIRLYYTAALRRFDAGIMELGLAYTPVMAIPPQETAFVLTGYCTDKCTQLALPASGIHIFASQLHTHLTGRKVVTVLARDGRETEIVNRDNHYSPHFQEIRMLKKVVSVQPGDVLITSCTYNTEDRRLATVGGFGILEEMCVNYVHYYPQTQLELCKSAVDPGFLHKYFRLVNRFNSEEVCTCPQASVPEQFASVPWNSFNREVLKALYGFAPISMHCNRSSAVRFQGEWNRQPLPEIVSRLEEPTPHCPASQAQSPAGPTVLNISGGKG
Method in brief: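 Homogeneous bovine DBH (sp act. 30–42 U/mg at pH 5.0), tyramine as substrate, pH 4.5, no fumarate. Conditions: 50 mM sodium acetate, ionic strength 0.2, 200 μg/mL bovine catalase, 10 μM Cu²⁺, 10 mM ascorbic acid, 37 °C. Km apparent for tyramine 3.0 mM. Ki fitted with Cleland programs; mean ± SEM.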

[3] = In vivo evaluation ot the compound in spontaneously hypertensive rats for the catecholamine levels by taking the ratio of dopamine to norepinephrine; type: functional
Method in brief: (§1)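 SHR (N = 5) dosed orally twice, about 18 h apart, with vehicle (5% PEG 400 in 1% methocel) or drug at the stated dose. Killed 2 h after the second dose. Mesenteric artery homogenized. Catecholamines measured by COMT methylation with [methyl-3H]-S-adenosylmethionine, chromatographic separation of methylated amines and scintillation counting. Mean ± SEM.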

[4] = Ratio of dopamine to that of NE levels in mesenteric artery measured at 50 mg/kg po; type: functional
Rattus norvegicus [5] = test: DBH inhibitory activity was measured as NE levels in mesenteric artery at dose of 100 mg/kg, po; type: functional, organism-based; set-up: dose 100 mg/kg; method in brief: as §1
Rattus norvegicus [6] = test: DBH inhibitory activity was measured as NE levels in mesenteric artery at dose of 25 mg/kg, po; type: functional, organism-based; set-up: dose 25 mg/kg; method in brief: as §1
Rattus norvegicus [7] = test: DBH inhibitory activity was measured as NE levels in mesenteric artery at dose of 50 mg/kg, po; type: functional, organism-based; set-up: dose 50 mg/kg; method in brief: as §1
Rattus norvegicus [8] = test: DBH inhibitory activity was measured as dopamine levels in mesenteric artery at dose of 100 mg/kg, po; type: functional, organism-based; set-up: dose 100 mg/kg; method in brief: as §1
Rattus norvegicus [9] = test: DBH inhibitory activity was measured as dopamine levels in mesenteric artery at dose of 25 mg/kg, po; type: functional, organism-based; set-up: dose 25 mg/kg; method in brief: as §1
Rattus norvegicus [10] = test: DBH inhibitory activity was measured as dopamine levels in mesenteric artery at dose of 25 mg/kg, po.; type: functional, organism-based; set-up: dose 25 mg/kg; method in brief: as §1
[11] = In vivo evaluation ot the compound in spontaneously hypertensive rats for the catecholamine levels by taking the ratio of copamine to norepinephrine; type: functional
Method in brief: (§2)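 Spontaneously hypertensive rats (N = 5) got two oral doses about 18 h apart, either vehicle (5% PEG 400 in 1% methocel) or drug in vehicle, and were killed 2 h after the second dose. The mesenteric artery was homogenized. Dopamine and NE were measured by catechol O-methyltransferase methylation with [methyl-3H]-S-adenosylmethionine, then chromatographic separation and scintillation counting. Values are mean ± SEM.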

[12] = Ratio of dopamine to that of NE levels in mesenteric artery measured at 100 mg/kg po; type: functional; method in brief: as §2
[13] = Ratio of dopamine to that of NE levels in mesenteric artery measured at 25 mg/kg po; type: functional; method in brief: as §2

Compound: Oc1ccc(Cn2cc[nH]c2=S)cc1
- MAP (Rattus norvegicus [1]): 137 mmHg

- Ki [2]: 5.7 nM
Compound: Oc1c(F)cc(Cn2cc[nH]c2=S)cc1F
- MAP (Rattus norvegicus [1]): 137 mmHg
- Ratio [3]: 0.082

Compound: CCCCc1ccc(C(=O)O)nc1 [FUSARIC ACID]
- Ki [2]: 149 nM
- Ratio [4]: 0.109

- Ki [2]: 41 nM
Compound: Fc1cc(F)cc(Cn2cc[nH]c2=S)c1
- Level (Rattus norvegicus [5]): 3.05 µg of tissue
- Level (Rattus norvegicus [6]): 4.94 µg of tissue
- Level (Rattus norvegicus [7]): 4 µg of tissue
- Level (Rattus norvegicus [8]): 1.06 µg of tissue
- Level (Rattus norvegicus [9]): 0.3 µg of tissue
- Level (Rattus norvegicus [10]): 0.765 µg of tissue
- MAP (Rattus norvegicus [1]): 105 mmHg
- Ratio [11]: 0.208
- Ratio [12]: 0.378
- Ratio [13]: 0.155
- Ratio [4]: 0.204
